In ChEMBL document CHEMBL3352472, “Discovery of 4-aryl-7-hydroxyindoline-based P2Y1 antagonists as novel antiplatelet agents” (J Med Chem, 2014):

How the values were obtained:
[1] = Metabolic stability in rat liver microsomes assessed as compound remaining at 0.5 uM after 10 mins; format: ADME; conditions: read-out: Stability
Procedure, shortened: (§1)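 Compound at 0.5 μM incubated 10 min with 1 mg/mL human, rat or mouse liver microsomes; percentage of parent remaining reported.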

[2] = Metabolic stability in human liver microsomes assessed as compound remaining at 0.5 uM after 10 mins; format: ADME; conditions: read-out: Stability; procedure, shortened: as §1
[3] = Metabolic stability in mouse liver microsomes assessed as compound remaining at 0.5 uM after 10 mins; format: ADME; conditions: read-out: Stability; procedure, shortened: as §1
[4] = target: T1, P2Y purinoceptor 1 (Homo sapiens, UniProt P47900); test: Antagonist activity at P2Y1 receptor in washed human platelets assessed as 1 uM 2-methylthio-ADP-induced calcium flux by FLIPR assay; format: functional
T1 sequence (P47900 whole entry): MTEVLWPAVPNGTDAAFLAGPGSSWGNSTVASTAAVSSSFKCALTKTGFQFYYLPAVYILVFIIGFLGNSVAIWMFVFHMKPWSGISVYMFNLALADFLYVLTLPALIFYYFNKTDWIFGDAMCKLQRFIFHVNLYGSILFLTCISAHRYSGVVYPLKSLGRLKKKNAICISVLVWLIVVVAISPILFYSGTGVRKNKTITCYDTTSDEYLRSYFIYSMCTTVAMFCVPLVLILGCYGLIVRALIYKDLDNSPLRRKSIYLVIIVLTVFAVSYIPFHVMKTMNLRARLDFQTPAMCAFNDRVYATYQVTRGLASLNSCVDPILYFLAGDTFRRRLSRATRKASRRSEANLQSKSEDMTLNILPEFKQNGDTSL

[5] = target: T1, P2Y purinoceptor 1; test: Antagonist activity at P2Y1 receptor in platelet-enriched human plasma assessed as 10 uM ADP-induced platelet aggregation at 40 uM preincubated for 1 min followed by ADP induction measured at 5 mins by aggregometric analysis; format: cell-free
[6] = Volume of distribution at steady state in rat at 0.5 mg/kg by cassette dosing method; format: ADME, organism-based; parameters: dose 0.5 mg/kg; conditions: in vivo, read-out: Vdss
[7] = Clearance in rat at 0.5 mg/kg by cassette dosing method; format: ADME, organism-based; parameters: dose 0.5 mg/kg; conditions: in vivo
[8] = Oral bioavailability in rat at 0.5 mg/kg by cassette dosing method; format: ADME, organism-based; conditions: in vivo

Structure (SMILES)	remaining at 10 min, 0.5 µM [1] [%]	remaining at 10 min, 0.5 µM [2] [%]	remaining at 10 min, 0.5 µM [3] [%]	IC50 [4] [pM]	inhibition [5] [%]	Vd [6] [L/kg]	clearance [7] [mL/min/kg]	bioavailability [8] [%]
CC1(C)CN(c2ccccc2NC(=O)Nc2ccc(OC(F)(F)F)cc2)c2c(O)cc(F)c(-c3ncc(F)cn3)c21	61	41	42	300				
CC1(C)CN(c2ccccc2NC(=O)Nc2ccc(OC(F)(F)F)cc2)c2c(O)ccc(-c3cc(F)cc(F)c3)c21	59	63	64	570				
CC1(C)CN(c2ccccc2NC(=O)Nc2ccc(OC(F)(F)F)cc2)c2c(O)ccc(-c3cccc(F)c3)c21	59	67	56	150				
CC1(C)CN(c2ccccc2NC(=O)Nc2ccc(OC(F)(F)F)cc2)c2c(O)cc(F)c(-c3ccc(F)cc3)c21	84	73	77	230				
CC(C)(C)CN1CCCC1c1ccc(NC(=O)Nc2ccccc2N2CC(C)(C)c3c(-c4ccc(F)cc4)ccc(O)c32)cc1 (stereo not drawn)	34	45	52	40				
CC1(C)CN(c2ccccc2NC(=O)Nc2ccc(OC(F)(F)F)cc2)c2c(O)c(F)cc(-c3ccc(Cl)cc3)c21	100	88	80					
CC1(C)CN(c2ccccc2NC(=O)Nc2ccc(OC(F)(F)F)cc2)c2c(O)ccc(-c3ccc(F)c(F)c3)c21	81	90	66	1800				
CC1(CO)CN(c2ccccc2NC(=O)Nc2nc3ccc(Cl)nc3s2)c2c(O)ccc(Cl)c21 (stereo not drawn)					72			
CC1(C)CN(c2ccccc2NC(=O)Nc2ccc(OC(F)(F)F)cc2)c2c(O)cc(F)c(-c3ccc(C(F)(F)F)nc3)c21	69	68	73	510				
CC(C)(C)CN1CCC2(CC1)CN(c1ccccc1NC(=O)Nc1ccc(OC(F)(F)F)cc1)c1c(O)cc(F)c(-c3ccc(F)cc3)c12	80	81	67	90		1	4.2	17
CC1(C)CN(c2ccccc2NC(=O)Nc2ccc(OC(F)(F)F)cc2)c2c(O)cc(F)c(-c3cnc(Cl)cn3)c21	83	77	67					
CC1(C)CN(c2ccccc2NC(=O)Nc2ccc(OC(F)(F)F)cc2)c2c(O)ccc(-c3ccccc3F)c21	54	62	48	370				
CC(C)(C)CN1CCC2(CC1)CN(c1ccccc1NC(=O)Nc1ccc(OC(F)(F)F)cc1)c1c(O)cc(F)c(-c3ccc(Cl)cc3)c12	72	78	74	160		1.3	3.7	15
CC1(C)CN(c2ccccc2NC(=O)Nc2nc3ccc(Cl)nc3s2)c2c(O)ccc(Cl)c21				140				
CC(C)CN1CCCC1c1ccc(NC(=O)Nc2ccccc2N2CC(C)(C)c3c(-c4ccc(F)cc4)ccc(O)c32)cc1 (stereo not drawn)	39	58	53	20		9.8	34	4
CCOC(=O)C1(C)CN(c2ccccc2NC(=O)Nc2nc3ccc(Cl)nc3s2)c2c(O)ccc(Cl)c21 (stereo not drawn)	14	47	54	50				

Structure (SMILES)	remaining at 10 min, 0.5 µM [1] [%]	remaining at 10 min, 0.5 µM [2] [%]	remaining at 10 min, 0.5 µM [3] [%]	IC50 [4] [pM]	inhibition [5] [%]	Vd [6] [L/kg]	clearance [7] [mL/min/kg]	bioavailability [8] [%]
CC1(C)CN(c2ccccc2NC(=O)Nc2ccc(OC(F)(F)F)cc2)c2c(O)c(F)cc(-c3ccc(F)cc3)c21	71	80	66	450				
CC1(C)CN(c2ccccc2NC(=O)Nc2ccc(OC(F)(F)F)cc2)c2c(O)cc(F)c(-c3cc(F)nc(F)c3)c21	80	75	75	470				
CC1(C)CN(c2ccccc2NC(=O)Nc2ccc(OC(F)(F)F)cc2)c2c(O)cc(F)c(-c3ccc(Cl)s3)c21	79	92	88	2300				
CC1(C)CN(c2ccccc2NC(=O)Nc2nc3ccc(Cl)nc3s2)c2c(O)ccc(-c3ccc(F)cc3)c21	74	75	65	130				
CC1(C)CN(c2ccccc2NC(=O)Nc2ccc(OC(F)(F)F)cc2)c2c(O)ccc(-c3ccc(F)cc3)c21	89	87	83	330				
CC1(C)CN(c2ccccc2NC(=O)Nc2csc(Cl)n2)c2c(O)ccc(-c3ccc(F)cc3)c21	0	80	75	30				
CCOC(=O)C1(C)CN(c2ccccc2NC(=O)Nc2ccc(OC(F)(F)F)cc2)c2c(O)ccc(Cl)c21 (stereo not drawn)				90				
Cc1nc(NC(=O)Nc2ccccc2N2CC(C)(C)c3c(-c4ccc(F)cc4)ccc(O)c32)cs1	55	95	52	80				
CC1(CC(F)(F)F)CN(c2ccccc2NC(=O)Nc2ccc(OC(F)(F)F)cc2)c2c(O)ccc(Cl)c21 (stereo not drawn)	58	79	66	1960				
CC1(C)CN(c2ccccc2NC(=O)Nc2ccc(OC(F)(F)F)cc2)c2c(O)ccc(-c3ccc(F)cc3F)c21	72	81	79	520				
CC1(C(=O)O)CN(c2ccccc2NC(=O)Nc2nc3ccc(Cl)nc3s2)c2c(O)ccc(Cl)c21 (stereo not drawn)					90			
CC1(C)CN(c2ccccc2NC(=O)Nc2ccc(OC(F)(F)F)cc2)c2c(O)cc(F)c(-c3ccc(C(F)(F)F)cn3)c21	97	100	65	570				
CC1(C)CN(c2ccccc2NC(=O)Nc2ccc(OC(F)(F)F)cc2)c2c(O)ccc(-c3ccccc3)c21	67	76	48	370				
CC1(C)CN(c2ccccc2NC(=O)Nc2ccc(OC(F)(F)F)cc2)c2c(O)ccc(-c3ccc(Cl)cc3)c21	83	84	78	130				
CC1(C)CN(c2ccccc2NC(=O)Nc2ccc(OC(F)(F)F)cc2)c2c(O)ccc(Cl)c21	57	66	58	390				
CC1(C)CN(c2ccccc2NC(=O)Nc2ccc(OC(F)(F)F)cc2)c2c(O)ccc(-c3ccc(C(F)(F)F)cc3)c21	94	96	89	1510				
